In ChEMBL document CHEMBL1153919, “Pyrano[2,3-e]isoindol-2-ones, new angelicin heteroanalogues” (Bioorg Med Chem Lett, 2009) one finds IC50 data, which are given here for 17 molecules.

Molecules are shown by their SMILES.

Assay [1] relates to LoVo. Nature of the assay: Phototoxicity against human LoVo cells exposed to irradiation with 2.5 J/cm'2 UVA light prior to 72 hrs drug exposure by MTT assay. The conditions noted are these: light or radiation study. The format is functional, cell-based. An outline of the steps:
(§1)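 Phototoxicity panel: NCTC-2544 keratinocytes, LoVo adenocarcinoma, K562 and Jurkat leukemia cells. Cells with compound received UVA at 2.5 or 3.75 J/cm2. Cell growth was measured by MTT after 72 h of exposure. IC50 is the concentration inhibiting growth by 50%.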

For assay [2], the system named is LoVo. Nature of the assay: Phototoxicity against human LoVo cells exposed to irradiation with 3.75 J/cm'2 UVA light prior to 72 hrs drug exposure by MTT assay. The format is functional, cell-based. The conditions noted are these: light or radiation study. An outline of the steps: as §1
In assay [3] the test system is K562. Nature of the assay: Cytotoxicity against human K562 cells after 72 hrs by MTT assay. The format is functional, cell-based. The conditions noted are these: K562, 72 h.
Assay [4] has as its system K562. Nature of the assay: Phototoxicity against human K562 cells exposed to irradiation with 2.5 J/cm'2 UVA light prior to 72 hrs drug exposure by MTT assay. To be noted: K562, light or radiation study. The format is functional, cell-based. The procedure, abridged: as §1
Background: Tetrazolium dyes change colour on reduction, which living cells bring about.

The test system of assay [5] is K562. Nature of the assay: Phototoxicity against human K562 cells exposed to irradiation with 3.75 J/cm'2 UVA light prior to 72 hrs drug exposure by MTT assay. The format is functional, cell-based. To be noted: K562, light or radiation study. The procedure, abridged: as §1
Assay [6] has as its system Jurkat. Nature of the assay: Cytotoxicity against human Jurkat cells after 72 hrs by MTT assay. The format is functional, cell-based.
Assay [7] deals with Jurkat. Nature of the assay: Phototoxicity against human Jurkat cells exposed to irradiation with 2.5 J/cm'2 UVA light prior to 72 hrs drug exposure by MTT assay. The format is functional, cell-based. The conditions noted are these: light or radiation study. An outline of the steps: as §1
Assay [8] deals with Jurkat. Nature of the assay: Phototoxicity against human Jurkat cells exposed to irradiation with 3.75 J/cm'2 UVA light prior to 72 hrs drug exposure by MTT assay. The format is functional, cell-based. The conditions noted are these: light or radiation study. An outline of the steps: as §1
Assay [9] can be described thus: Cytotoxicity against human NCTC-2544 cells after 72 hrs by MTT assay. The format is cell-based. The conditions noted are these: NCTC-2544, 72 h.
Assay [10] in a line: Phototoxicity against human NCTC-2544 cells exposed to irradiation with 2.5 J/cm'2 UVA light prior to 72 hrs drug exposure by MTT assay. The format is cell-based. The conditions noted are these: NCTC-2544, light or radiation study. An outline of the steps: as §1
A short description of assay [11]: Phototoxicity against human NCTC-2544 cells exposed to irradiation with 3.75 J/cm'2 UVA light prior to 72 hrs drug exposure by MTT assay. The format is cell-based. To be noted: NCTC-2544, light or radiation study. The procedure, abridged:
as §1

Assay [12] deals with LoVo. Nature of the assay: Cytotoxicity against human LoVo cells after 72 hrs by MTT assay. The format is functional, cell-based.

For orientation: IC50 means the concentration that gives 50% inhibition. Turning to `CCOC(=O)c1cc2c(oc1=O)-c1cn(C)cc1CC2`, the IC50 in the assay on LoVo [1], in the assay with LoVo [2], in the assay with K562 [3], in the assay with K562 [4], in the assay with K562 [5] and in the assay with Jurkat [6] was more than 20 µM in each case. Also, the half-maximal inhibitory concentration (IC50) (in the assay with Jurkat [7]; in the assay with Jurkat [8]; in assay [9]; in assay [10]; in [11]; with LoVo [12]) was more than 20 µM each time.
As for `O=c1ccc2c(o1)-c1cn(Cc3ccccc3)cc1CC2`, the half-inhibitory concentration (IC50) in the assay on LoVo [1], in the assay on LoVo [2], with K562 [3], in the assay on K562 [4], in the assay with K562 [5] and with Jurkat [6] was more than 20 µM in each case. Besides, the IC50 (with Jurkat [7]; in the assay on Jurkat [8]; in assay [9]; in [10]; in assay [11]; in the assay with LoVo [12]) was more than 20 µM each time.
For `Cn1cc2c(c1)-c1oc(=O)ccc1CC2`, the IC50 with LoVo [1], with LoVo [2], with K562 [3], in the assay on K562 [4], in the assay with K562 [5] and in the assay on Jurkat [6] was more than 20 µM each time. The IC50 (with Jurkat [7]; in the assay with Jurkat [8]; in [9]; in assay [10]; in assay [11]; in the assay with LoVo [12]) was more than 20 µM each time.
Consider `CCOC(=O)c1cc2c(oc1=O)-c1cn(Cc3ccccc3)cc1CC2`, for which the concentration for half-maximal inhibition (IC50) in the assay with LoVo [1], in the assay with LoVo [2], with K562 [3], in the assay with K562 [4], in the assay on K562 [5] and with Jurkat [6] was more than 20 µM each time. The IC50 (in the assay on Jurkat [7]; in the assay on Jurkat [8]; in [9]; in assay [10]; in assay [11]; in the assay with LoVo [12]) was more than 20 µM throughout.
Regarding `CCOC(=O)c1cc2c(oc1=O)-c1c(c(C(=O)OCC)n(Cc3ccc(OC)cc3)c1C)CC2`, the concentration for half-maximal inhibition (IC50) is more than 20 µM in the assay on LoVo [1]; more than 20 µM in the assay with LoVo [2]; more than 20 µM in the assay with K562 [3]; more than 20 µM with K562 [4]; 14 µM in the assay with K562 [5]; more than 20 µM in the assay on Jurkat [6]. Further, the IC50 is more than 20 µM in the assay with Jurkat [7]; 13.5 µM with Jurkat [8]; more than 20 µM in assay [9]; more than 20 µM in [10]; more than 20 µM in assay [11]; more than 20 µM in the assay on LoVo [12].
`CCOC(=O)c1cc2c(oc1=O)-c1c(c(C(=O)OCC)n(C)c1C)CC2`: the half-maximal inhibitory concentration (IC50) in the assay with LoVo [1] is more than 20 µM; in the assay on LoVo [2] it was 11.1 µM; in the assay with K562 [3], more than 20 µM; with K562 [4], 13.9 µM; in the assay on K562 [5], 13.1 µM; in the assay with Jurkat [6], more than 20 µM. The half-inhibitory concentration (IC50) was 15.4 µM with Jurkat [7]; 15.2 µM in the assay with Jurkat [8]; more than 20 µM in assay [9]; more than 20 µM in assay [10]; more than 20 µM in [11]; more than 20 µM in the assay on LoVo [12].
As to `COc1c2occc2cc2ccc(=O)oc12` [METHOXSALEN], the IC50 in the assay with K562 [3] was more than 20 µM; with Jurkat [6] it was more than 20 µM; in assay [9], more than 20 µM; in [10], 5.5 µM; in the assay on LoVo [12] it was more than 20 µM.
Turning to `CCOC(=O)c1cc2c(oc1=O)-c1c(cn(Cc3ccccc3)c1C)CC2`, the IC50 in the assay with LoVo [1], with LoVo [2], in the assay with K562 [3], in the assay on K562 [4], in the assay with K562 [5] and with Jurkat [6] was more than 20 µM each time. In addition, the 50% inhibitory concentration (IC50) (in the assay on Jurkat [7]; in the assay on Jurkat [8]; in assay [9]; in assay [10]; in assay [11]; with LoVo [12]) was more than 20 µM in each case.
For `CCOC(=O)c1cc2ccc3c(C(=O)OCC)n(C)c(C)c3c2oc1=O`, the IC50 with LoVo [1] is 16.2 µM; in the assay with LoVo [2], 6.7 µM; with K562 [3], more than 20 µM; in the assay on K562 [4] it was more than 20 µM; in the assay on K562 [5], more than 20 µM; in the assay with Jurkat [6] it was more than 20 µM. In addition, the concentration for half-maximal inhibition (IC50) (with Jurkat [7]; in the assay on Jurkat [8]; in assay [9]; in [10]; in assay [11]; with LoVo [12]) was more than 20 µM throughout.
With `O=c1ccc2ccc3occc3c2o1` [ANGELICIN], the IC50 in the assay with K562 [3] is more than 20 µM; in the assay with Jurkat [6], more than 20 µM; in [9], more than 20 µM; in [10] it was 4.2 µM; in the assay with LoVo [12] it was more than 20 µM.
In the case of `CCOC(=O)c1cc2c(oc1=O)-c1c(c(C(=O)OCC)n(Cc3ccc(C)cc3)c1C)CC2`, the IC50 is more than 20 µM in the assay on LoVo [1]; 15 µM with LoVo [2]; more than 20 µM in the assay on K562 [3]; 13.5 µM in the assay with K562 [4]; 9.3 µM in the assay on K562 [5]; more than 20 µM in the assay on Jurkat [6]. For the same molecule, the IC50 in the assay with Jurkat [7] was 16.1 µM; with Jurkat [8], 12.8 µM; in [9] it was more than 20 µM; in [10], more than 20 µM; in assay [11], 17 µM; in the assay with LoVo [12], more than 20 µM.
As for `CCOC(=O)c1cc2ccc3c(C(=O)OCC)[nH]c(C)c3c2oc1=O`, the half-inhibitory concentration (IC50) was more than 20 µM in the assay on LoVo [1]; 17.8 µM with LoVo [2]; more than 20 µM in the assay on K562 [3]; more than 20 µM in the assay with K562 [4]; more than 20 µM in the assay on K562 [5]; more than 20 µM in the assay with Jurkat [6]. Besides, the IC50 (in the assay on Jurkat [7]; with Jurkat [8]; in assay [9]; in assay [10]; in assay [11]; with LoVo [12]) was more than 20 µM throughout.
On to `CCOC(=O)c1[nH]c(C)c2c1CCc1cc(C(=O)OCC)c(=O)oc1-2`, for which the 50% inhibitory concentration (IC50) in the assay with LoVo [1], in the assay on LoVo [2], in the assay with K562 [3], with K562 [4], with K562 [5] and in the assay on Jurkat [6] was more than 20 µM in each case. Besides, the IC50 (in the assay on Jurkat [7]; in the assay with Jurkat [8]; in assay [9]; in assay [10]; in assay [11]; in the assay with LoVo [12]) was more than 20 µM in each case.
Consider `Cn1cc2c(c1)-c1oc(=O)c(C(=O)O)cc1CC2`, for which the half-maximal inhibitory concentration (IC50) in the assay with LoVo [1], in the assay with LoVo [2], with K562 [3], with K562 [4], in the assay with K562 [5] and in the assay on Jurkat [6] was more than 20 µM each time. Besides, the IC50 (in the assay with Jurkat [7]; with Jurkat [8]; in assay [9]; in [10]; in [11]; with LoVo [12]) was more than 20 µM each time.
As to `CCOC(=O)c1cc2c(oc1=O)-c1cn(-c3ccccc3)cc1CC2`, the IC50 in the assay with LoVo [1], in the assay with LoVo [2], in the assay on K562 [3], in the assay on K562 [4], with K562 [5] and in the assay with Jurkat [6] was more than 20 µM each time. Also, the concentration for half-maximal inhibition (IC50) (in the assay with Jurkat [7]; with Jurkat [8]; in assay [9]; in assay [10]; in assay [11]; in the assay on LoVo [12]) was more than 20 µM in each case.
Consider `CCOC(=O)c1c2c(c(C)n1Cc1ccc(OC)cc1)-c1oc(=O)c(C(=O)OC)cc1CC2`, for which the half-maximal inhibitory concentration (IC50) in the assay on LoVo [1] is more than 20 µM; with LoVo [2], more than 20 µM; in the assay with K562 [3] it was more than 20 µM; in the assay with K562 [4], more than 20 µM; in the assay on K562 [5], 12.6 µM; in the assay on Jurkat [6] it was more than 20 µM. The 50% inhibitory concentration (IC50) in the assay with Jurkat [7] was more than 20 µM; in the assay on Jurkat [8], 11.8 µM; in [9], more than 20 µM; in assay [10], more than 20 µM; in [11], more than 20 µM; with LoVo [12] it was more than 20 µM.
In the case of `CCOC(=O)c1c2c(c(C)n1Cc1ccc(C)cc1)-c1oc(=O)c(C(=O)OC)cc1CC2`, the IC50 is more than 20 µM in the assay on LoVo [1]; more than 20 µM in the assay with LoVo [2]; more than 20 µM with K562 [3]; more than 20 µM with K562 [4]; 16.6 µM in the assay on K562 [5]; more than 20 µM with Jurkat [6]. In addition, the IC50 in the assay on Jurkat [7] was more than 20 µM; in the assay on Jurkat [8] it was 17.8 µM; in [9] it was more than 20 µM; in [10] it was more than 20 µM; in [11], more than 20 µM; in the assay with LoVo [12], more than 20 µM.
